≈ marks a conversion by molar mass, not a printed value. Calls of active or inactive are those of the source. No cut-off for these calls is given here.

We go through one compound from ChEMBL document CHEMBL3580567 (J Med Chem, 2015).

The target in data set [1] is T1, Melatonin receptor type 1A (Homo sapiens, UniProt P48039). The data set can be described thus: Agonist activity at human recombinant melatonin receptor-1 expressed in CHO cells assessed as effect on impedance by cellular dielectric spectroscopy. In kind it is cell-based. An outline of the steps: (§1)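 Functional agonist profiling was done by CEREP on cells expressing human recombinant MT receptors. MT1 was read by cellular dielectric spectroscopy and MT2 by homogeneous time-resolved fluorescence. The protocols are those on the company website.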
T1 sequence (P48039 whole entry): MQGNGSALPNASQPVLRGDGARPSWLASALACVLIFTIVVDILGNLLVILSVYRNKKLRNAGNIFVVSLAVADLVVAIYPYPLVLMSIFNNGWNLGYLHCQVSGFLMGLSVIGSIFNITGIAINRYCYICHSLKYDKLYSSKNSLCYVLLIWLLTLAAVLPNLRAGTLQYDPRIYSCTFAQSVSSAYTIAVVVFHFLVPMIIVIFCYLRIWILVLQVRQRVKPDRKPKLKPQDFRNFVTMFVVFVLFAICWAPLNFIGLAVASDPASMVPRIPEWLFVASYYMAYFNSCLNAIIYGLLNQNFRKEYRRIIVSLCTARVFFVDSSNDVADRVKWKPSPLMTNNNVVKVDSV

Data set [2] concerns the target T2, Melatonin receptor type 1B (Homo sapiens) (UniProt P49286).
T2 sequence (whole entry): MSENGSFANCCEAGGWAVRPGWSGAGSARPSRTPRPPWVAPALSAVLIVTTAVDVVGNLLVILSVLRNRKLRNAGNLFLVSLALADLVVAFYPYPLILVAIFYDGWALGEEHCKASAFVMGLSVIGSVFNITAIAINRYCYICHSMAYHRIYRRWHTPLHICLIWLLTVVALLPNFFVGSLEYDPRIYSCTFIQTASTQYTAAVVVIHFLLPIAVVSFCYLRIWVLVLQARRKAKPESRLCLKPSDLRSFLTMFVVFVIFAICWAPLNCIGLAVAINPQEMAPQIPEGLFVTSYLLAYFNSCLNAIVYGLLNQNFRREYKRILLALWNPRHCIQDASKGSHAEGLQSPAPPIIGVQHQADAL
The data set can be described thus: Agonist activity at human melatonin receptor-2 transfected in CHO cell membranes after 1 hr by GTPgammaS binding assay relative to melatonin. In kind it is functional. An outline of the steps:
(§2)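 CHO membranes (20 µg/mL) stably expressing human MT1 or MT2 in 20 mM HEPES pH 7.4, 100 mM NaCl, 3 µM GDP, 3 mM MgCl2, 20 µg/mL saponin. Incubated with 0.2 nM [35S]GTPγS for 1 h at rt, then filtered. Non-specific binding defined with 10 µM GTPγS. Seven concentrations in duplicate; EC50 and Emax fitted.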
Background: GTPγS is a poorly hydrolysed GTP analogue; its binding reports G protein activation.

Data set [3] in a line: Induction of primary neuronal stem cell differentiation derived from subgranular zone of dentate gyrus of Wistar rat hippocampus assessed as upregulation of TuJ1 expression at 10 uM incubated for 7 days followed by 48 hrs incubation in presence of serum and absence of EGF by DAPI staining-based fluorescence microscopic analysis. In kind it is functional. To be noted: Primary neuron. Summed up: (§3)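 Neurospheres came from the SGZ of the dentate gyrus of adult male Wistar rats (8-12 weeks). They were grown in DMEM/F12 with 10 ng/mL EGF, 10 ng/mL FGF and B27. After 3 days, cultures were treated with compounds for 7 days. They were then plated on poly-L-lysine coverslips for 48 h with serum and without growth factors. Cells were immunostained for TuJ1 and MAP-2 with DAPI nuclei. Positive cells were counted by fluorescence microscopy in five NS per condition over three independent experiments. Untreated cultures gave basal values.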

Data set [4] can be described thus: Thermodynamic solubility in phosphate buffer at pH 7.4 after 24 hrs by UV spectra analysis. In kind it is physicochemical. The conditions noted are these: read-out: Therm_solubility. An outline of the steps:
(§4)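 Thermodynamic solubility: about 1 mg of solid was saturated in 200 µL buffer and stirred 24 h at rt at 320 rpm, then centrifuged. Supernatant was diluted with buffer-MeCN 80:20 and read by UV at its absorbance maximum. Values were quantified against a calibration line from a 10 mM DMSO stock, checked with a quality-control standard. Runs were in triplicate. The buffers were pH 7.4 phosphate 45 mM and NH4Cl for the basic pH.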

In data set [5] the target is T3, Melatonin receptor type 1B (Homo sapiens, UniProt P49286).
T3 sequence (P49286 whole entry): T2 sequence (whole entry)
The data set is described as follows: Displacement of 2-[125I]-iodomelatonin from human melatonin receptor-2 transfected in CHO cell membranes after 120 mins.

The species named for another data set is Homo sapiens. The data set can be described thus: Selectivity ratio of Ki for human melatonin receptor-1 to Ki for human melatonin receptor-2.
Data set [6] addresses T1, Melatonin receptor type 1A. The data set is described as follows: Displacement of 2-[125I]-iodomelatonin from human melatonin receptor-1 transfected in CHO cell membranes after 120 mins.
A short description of data set [7]: Induction of primary neuronal stem cell differentiation derived from subgranular zone of dentate gyrus of Wistar rat hippocampus assessed as upregulation of TuJ1 expression at 10 uM incubated for 7 days followed by 48 hrs incubation in presence of serum and absence of EGF by DAPI staining-based fluorescence microscopic analysis in presence of melatonin receptor antagonist luzindole. In kind it is functional. To be noted: Primary neuron. Summed up:
as §3

Data set [8] addresses T2, Melatonin receptor type 1B (Homo sapiens). The data set is described as follows: Agonist activity at human recombinant melatonin receptor-2 expressed in CHO cells assessed as decrease of cAMP level after 10 mins by HTRF assay relative to melatonin. In kind it is functional, cell-based.
The nature of data set [9]: Induction of primary neuronal stem cell maturation derived from subgranular zone of dentate gyrus of Wistar rat hippocampus assessed as upregulation of MAP-2 expression at 10 uM incubated for 7 days by DAPI staining-based fluorescence microscopic analysis. In kind it is functional. To be noted: Primary neuron. An outline of the steps:
as §3

Data set [10] is described as follows: Induction of primary neuronal stem cell maturation derived from subgranular zone of dentate gyrus of Wistar rat hippocampus assessed as upregulation of MAP-2 expression at 10 uM incubated for 7 days by DAPI staining-based fluorescence microscopic analysis in presence of melatonin receptor antagonist luzindole. In kind it is functional, tissue-based. To be noted: Primary neuron. Summed up:
as §3

The target in data set [11] is T1, Melatonin receptor type 1A. The data set can be described thus: Agonist activity at human melatonin receptor-1 transfected in CHO cell membranes after 1 hr by GTPgammaS binding assay. In kind it is functional.
Data set [12] can be described thus: Permeability of the compound at 100 ug/ml after 240 mins by PAMPA. In kind it is physicochemical. To be noted: 4 h. An outline of the steps: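 For PAMPA-BBB, the filter was coated with porcine brain lipid in dodecane (20 mg/mL). Donor compound was 100 µg/mL in PBS:ethanol 70:30, pH 7.4, and the acceptor held PBS:ethanol 70:30. Plates were incubated 240 min at 25 °C. Acceptor concentration was read by UV-Vis at five wavelengths in four wells, over at least three runs. Eleven quality-control standards were included.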
(PAMPA measures passive passage across an artificial lipid membrane.)

The target in data set [13] is T3, Melatonin receptor type 1B. The data set is described as follows: Agonist activity at human recombinant melatonin receptor-2 expressed in CHO cells assessed as decrease of cAMP level after 10 mins by HTRF assay. In kind it is functional, cell-based. An outline of the steps: as §1
(In general: Cyclic AMP is a second messenger, typically raised through Gs and lowered through Gi signalling.)

Data set [14] in a line: Thermodynamic solubility in NH4Cl buffer at pH 9.3 after 24 hrs by UV spectra analysis. In kind it is physicochemical. The conditions noted are these: read-out: Therm_solubility. An outline of the steps: as §4
Data set [15] concerns the target T3, Melatonin receptor type 1B. The data set can be described thus: Agonist activity at human melatonin receptor-2 transfected in CHO cell membranes after 1 hr by GTPgammaS binding assay. In kind it is functional.
Data set [16] deals with T1, Melatonin receptor type 1A. The data set can be described thus: Agonist activity at human melatonin receptor-1 transfected in CHO cell membranes after 1 hr by GTPgammaS binding assay relative to melatonin. In kind it is functional. Summed up: as §2
A short description of data set [17]: Thermodynamic solubility in buffer at pH 5.5 after 24 hrs by UV spectra analysis. In kind it is physicochemical. The conditions noted are these: read-out: Therm_solubility.
Data set [18] addresses T1, Melatonin receptor type 1A. The data set is described as follows: Agonist activity at human recombinant melatonin receptor-1 expressed in CHO cells assessed as effect on impedance by cellular dielectric spectroscopy relative to melatonin. In kind it is cell-based.

As usually defined, the EC50 is the midpoint of the concentration-response curve. For orientation: Emax means the maximal effect, on the per cent scale that the assay sets. Broadly, the Ki is the equilibrium dissociation constant of an inhibitor or competing ligand from its target. Read a high Ki as weaker binding. `COc1ccc2[nH]cc(CCc3n[nH]c(=O)o3)c2c1`: the EC50 was determined as 48 nM in [1], 326 nM in [11], 5.5 nM in data set [13] and 29 nM in data set [15]. Besides, the Emax came to 30% in data set [2], 97% in data set [8], 26% in data set [16] and 100% in [18]. Moreover, the outcome in data set [3] and in data set [9] was Active. The figures for the solubility thermodynamic at 24 h in data set [4], in data set [14] and in data set [17] were 2100 µM (≈ 544 µg/mL), 7920 µM (≈ 2050 µg/mL) and 1410 µM (≈ 365 µg/mL), respectively. Also, the Ki in [5] is 4 nM; in [6], 35 nM. Besides, the Ratio Ki in the data set filed under Homo sapiens came to 10. Moreover, the result in [7] and in data set [10] was inactive. The permeability entry in [12] is given as “permeable”.
